Data set [1] deals with Mus musculus. The experiment in a line: Protective activity in FVB.129P2-Pde6b+ Tyr c-ch/AntJ wild type mouse assessed as increase in testicular weight at 20 mg/kg, sc for 21 days. It is filed as functional, organism-based. Particulars: time 21.0 day.
Data set [2] relates to Mus musculus. The experiment in a line: Anti-seizure activity against 124dB loud auditory stimulus induced Fmr1 knockout FVB.129P2-Fmr1tm1Cgr/J mouse model of audiogenic seizure assessed as decrease in sound-induced seizure at 20 mg/kg,sc for 8 hrs followed by audiogenic seizure induction by audiogenic seizure assay (Rvb=100%). It is filed as functional. Also on record: scale not given: the % may be the effect or the level left. The essentials: (§1)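 Adult male mice (10–17 wk). Single s.c. dose (0, 10, 20 or 30 mg/kg) in 20% (wt/vol) hydroxypropyl-β-cyclodextrin vehicle; AGS induced 8 h later. Mouse acclimated 2 min in a clear acrylic two-chamber box, then exposed to a 124 dB sound. Scored as percentage of animals showing each sequential phase (wild running, seizure, death by respiratory arrest); χ2 test against vehicle.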

Data set [3] is described as follows: Drug uptake in FVB.129P2 mouse brain at 20 mg/kg,sc for 5 days and measured after 24 hrs by LC-MS/MS analysis. It counts as ADME, organism-based. The conditions noted are these: in vivo, 120 h, time 5 day. The essentials:
(§2)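 Mice dosed s.c. at 20 mg/kg once daily for up to 5 d; plasma and forebrain sampled 24 h after the last injection. Brain homogenized in 2 volumes of cold PBS; levels measured by LC-MS/MS. n = 3–4, mean ± SEM.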

In data set [4] the test system is Mus musculus. The experiment in a line: Protective activity in Fmr1 knockout FVB.129P2-Fmr1tm1Cgr/J mouse model of Fragile X syndrome assessed as balance on accelerating rotarod at 20 mg/kg, sc and measured for 4 to 5.25 hrs by rotarod test. It is filed as functional, organism-based. The conditions noted are these: time 4-5.25 hrs. The essentials:
(§3)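 Adult male WT and Fmr1 KO mice tested 4–5.5 h after s.c. 20 mg/kg or vehicle. Latency to fall or jump off the rotating cylinder recorded (max 3 min). Three trials per mouse, 30–40 min apart; per-mouse average latency compared.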

Data set [5] concerns Mus musculus. Nature of the data set: Protective activity in FVB.129P2-Pde6b+ Tyr c-ch/AntJ wild type mouse assessed as motor coordination at 20 mg/kg, sc and measured for 4 to 5.25 hrs by rotarod test. It is filed as functional, organism-based. Particulars: time 4-5.25 hrs. The method in brief: as §3
(In the rotarod test animals must keep their balance on a rotating rod.)

For data set [6], the system named is Mus musculus. The experiment in a line: Protective activity in Fmr1 knockout FVB.129P2-Fmr1tm1Cgr/J mouse model of Fragile X syndrome assessed as decrease in distance travelled at 20 mg/kg, sc for 5 days and measured during 18 to 30 mins by open field assay. It is filed as functional, organism-based. The conditions noted are these: time 5.0 day. The essentials:
(§4)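 Adult male WT and Fmr1 KO mice dosed s.c. at 20 mg/kg or vehicle for 5 d; tested 4–5.5 h after dosing. Single mouse in a novel open field for 30 min, tracked by infrared sensors in 1-min bins; bar-graph values averaged over minutes 18–30. Mice beyond 2 SD in total distance, or immobile for 5 consecutive minutes, were excluded.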

Data set [7] has as its system Mus musculus. The experiment in a line: Anti-seizure activity against 124dB loud auditory stimulus induced Fmr1 knockout FVB.129P2-Fmr1tm1Cgr/J mouse model of audiogenic seizure assessed as decrease in sound-induced wild running at 10 mg/kg,sc for 5 days followed by audiogenic seizure induction after 8 hrs post-treatment by audiogenic seizure assay (Rvb=100%). It counts as functional. Also on record: scale not given: the % may be the effect or the level left. The conditions noted are these: time 5 day. The method in brief:
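Adult male Fmr1 KO mice given 10 or 20 mg/kg s.c. daily for 5 d in 20% hydroxypropyl-β-cyclodextrin vehicle. AGS assay run 8 h after the final injection: 2 min acclimation in an acrylic chamber, then a 124 dB auditory stimulus. Incidence of wild running and seizure recorded; χ2 comparison with vehicle.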

The test system of data set [8] is Mus musculus. Nature of the data set: Protective activity in FVB.129P2-Pde6b+ Tyr c-ch/AntJ wild type mouse assessed as decrease in counterclockwise revolutions at 20 mg/kg, sc for 5 days by open field assay. It is filed as functional, organism-based. Particulars: time 5.0 day. The essentials:
as §4

The subject of data set [9] is Mus musculus. Nature of the data set: Protective activity in FVB.129P2-Pde6b+ Tyr c-ch/AntJ wild type mouse assessed as balance on accelerating rotarod at 20 mg/kg, sc and measured for 4 to 5.25 hrs by rotarod test. It counts as functional, organism-based. Particulars: time 4-5.25 hrs. The essentials: as §3
In data set [10] the test system is Mus musculus. Nature of the data set: Protective activity in Fmr1 knockout FVB.129P2-Fmr1tm1Cgr/J mouse assessed as decrease in apical dendritic spine density in layer II/III pyramidal neurons segment 2 at 20 mg/kg, sc and measured after 8 hrs by Golgi-Cox technique analysis. It counts as functional, organism-based. The essentials: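 Adult male WT and Fmr1 KO FVB mice given 20 mg/kg s.c. or vehicle; brains collected 8 h later and Golgi stained. Apical dendrites of layer II/III pyramidal neurons in temporal cortex, originating 50–100 µm from the soma, were divided into ten 10-µm segments and spines counted. 40–60 neurons from 4–6 mice per group; one-way ANOVA.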

The nature of data set [11]: Drug concentration in FVB.129P2 mouse brain at 20 mg/kg,sc and measured from 8 to 18 hrs by LC-MS/MS analysis. It is filed as ADME, organism-based. The conditions noted are these: in vivo, time 8-18 hrs. The essentials: (§5)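 WT FVB.129P2 mice got one s.c. injection of 20 mg/kg (2 mg/mL in 20% hydroxypropyl-β-cyclodextrin). Blood and forebrain were collected at time points from 15 min to 24 h. Forebrain was weighed, snap-frozen and homogenized in 2 volumes of cold PBS. Drug quantified by LC-MS/MS. n = 2–3, mean ± SEM.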

Data set [12] in a line: Toxicity in Fmr1 knockout FVB.129P2-Fmr1tm1Cgr/J mouse assessed as body weight change at 20 mg/kg,sc for 21 days. It counts as organism-based. Particulars: in vivo, 504 h, time 21 day.
Data set [13] can be described thus: Drug concentration in FVB.129P2 mouse plasma at 20 mg/kg,sc and measured upto 18 hrs by LC-MS/MS analysis. It is filed as ADME, organism-based. The method in brief:
as §5

Data set [14] is described as follows: Drug uptake in FVB.129P2 mouse plasma at 20 mg/kg,sc for 5 days and measured after 24 hrs by LC-MS/MS analysis. Particulars: in vivo, 120 h, time 5 day. It counts as ADME, organism-based. The essentials:
as §2

Data set [15] concerns Mus musculus. The experiment in a line: Anti-seizure activity against 124dB loud auditory stimulus induced Fmr1 FVB.129P2-Pde6b+ Tyr c-ch/AntJ wild type mouse model of audiogenic seizure assessed as decrease in sound-induced death due to respiratory arrest at 20 mg/kg,sc for 8 hrs followed by audiogenic seizure induction by audiogenic seizure assay. It is filed as functional, organism-based. The essentials:
as §1

The source made the active and inactive calls. The calls are words filed in the database; no cut-off is given here. A value given as a limit tells only on which side of the number the result lay.

For `CCn1c(=O)c(-c2ccc(Cl)cc2Cl)cc2cnc(Nc3ccc(N4CCNCC4)c(F)c3)nc21`, the outcome in [1], in [4], in [5], in [9], in data set [10] and in data set [15] was inactive. Also, the figures for the Activity in data set [2], in data set [7] and in data set [12] were 25%, 75% and “Non-Toxic”, respectively. Also, the Drug uptake result in data set [3] and in data set [14] was “Active” throughout. Also, the result in data set [6] and in data set [8] was Active. For the same compound, the Ct in [11] turned out to be 951 ng/g. Further, in data set [13], the concentration at 18 h is > 100 ng/mL.

(Values after ChEMBL document CHEMBL5653614, “Rescue of fragile X syndrome phenotypes in Fmr1 KO mice by the small-molecule PAK inhibitor FRAX486” (Proc Natl Acad Sci U S A, 2013).)
